The results in this text go back to ChEMBL document CHEMBL1146742, “A-420983: a potent, orally active inhibitor of lck with efficacy in a model of transplant rejection” (Bioorg Med Chem Lett, 2004).

The target in series [1] is T1, Interleukin-2 (Mus musculus) (UniProt P04351).
T1 sequence (whole entry): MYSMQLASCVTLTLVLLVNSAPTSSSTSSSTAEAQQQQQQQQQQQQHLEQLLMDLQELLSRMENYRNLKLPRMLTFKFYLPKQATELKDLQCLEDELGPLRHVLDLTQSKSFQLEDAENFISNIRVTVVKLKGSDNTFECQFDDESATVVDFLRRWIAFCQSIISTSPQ
The experiment in a line: Percent inhibition of interleukin-2 production by compound was measured after 8 hours of oral administration in mice. The conditions noted are these: concentration not given here. The series is classed as functional, organism-based.

Series [2] addresses T1, Interleukin-2 (Mus musculus). The experiment in a line: Percent inhibition of interleukin-2 production by compound was measured after 18 hours of oral administration in mice. The series is classed as functional, organism-based. Particulars: concentration not given here.
For series [3] the target is unchanged. The series can be described thus: Effective concentration to suppress interleukin-2 production was measured after 2.5 hours of oral administration in mice. The format is functional, organism-based.
For another series, the species on record is Homo sapiens. The series can be described thus: Inhibition of anti-CD3 mAb induced inter leukein-2 production in human whole blood was evaluated. The series is classed as functional, organism-based.
The nature of series [4]: Bioavailability was determined in mouse after 5 mg/kg (i.v.) and 6 mg/kg (p.o.) administration. Particulars: in vivo, po. The format is ADME, organism-based. The gist of the method:
(§1)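 Pharmacokinetics were measured in mouse (5 mg/kg iv, 6 mg/kg po) and dog (1 mg/kg iv, 5 mg/kg po). Reported parameters were Cmax (ng/mL), Tmax (h), Vd (L/kg), plasma clearance (L/h/kg), elimination half-life (h) and oral bioavailability F (%).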

Series [5] has as its target Vascular endothelial growth factor receptor 2 (Homo sapiens, UniProt P35968). The experiment in a line: Inhibition of vascular endothelial growth factor receptor 2 activity with 1 mM ATP and biotinylated lck peptide.
Series [6] is described as follows: Half life was determined in dog after 1 mg/kg (i.v.) and 5 mg/kg (p.o.) administration. The series is classed as ADME, organism-based, Canis lupus familiaris. The conditions noted are these: in vivo. In outline:
as §1

The nature of series [7]: Plasma clearance was determined in mouse after 5 mg/kg (i.v.) and 6 mg/kg (p.o.) administration. The series is classed as ADME, organism-based. The conditions noted are these: iv, read-out: Clp (converted). In outline:
as §1

Series [8] can be described thus: Time to reach maximum plasma concentration was determined in dog after 1 mg/kg (i.v.) and 5 mg/kg (p.o.) administration. The series is classed as ADME, organism-based, Canis lupus familiaris. Particulars: po. In outline: as §1
Series [9] is described as follows: Half life was determined in mouse after 5 mg/kg (i.v.) and 6 mg/kg (p.o.) administration. The series is classed as ADME, organism-based. The conditions noted are these: in vivo. The gist of the method: as §1
The nature of series [10]: Maximum plasma concentration of compound was determined in mouse after 5 mg/kg (i.v.) and 6 mg/kg (p.o.) administration. The format is ADME, organism-based. The conditions noted are these: po. The gist of the method:
as §1

The nature of series [11]: Time to reach maximum plasma concentration was determined in mouse after 5 mg/kg (i.v.) and 6 mg/kg (p.o.) administration. The conditions noted are these: po. The format is ADME, organism-based. The gist of the method:
as §1

Series [12] is described as follows: Bioavailability was determined in dog after 1 mg/kg (i.v.) and 5 mg/kg (p.o.) administration. The format is ADME, organism-based, Canis lupus familiaris. The conditions noted are these: in vivo, po. The gist of the method: as §1
The nature of series [13]: Volume of distribution was determined in mouse after 5 mg/kg (i.v.) and 6 mg/kg (p.o.) administration. The series is classed as ADME, organism-based. The conditions noted are these: in vivo, iv. The gist of the method:
as §1

A short description of series [14]: Maximum plasma concentration of compound was determined in dog after 1 mg/kg (i.v.) and 5 mg/kg (p.o.) administration. The series is classed as ADME, organism-based, Canis lupus familiaris. Particulars: po. In outline:
as §1

Series [15] can be described thus: Plasma clearance was determined in dog after 1 mg/kg (i.v.) and 5 mg/kg (p.o.) administration. The series is classed as ADME, organism-based, Canis lupus familiaris. Particulars: iv. In outline: as §1
Series [16] can be described thus: Volume of distribution was determined in dog after 1 mg/kg (i.v.) and 5 mg/kg (p.o.) administration. The series is classed as ADME, organism-based, Canis lupus familiaris. The conditions noted are these: in vivo, iv. In outline: as §1

Vascular endothelial growth factor receptor 2, sequence (P35968 whole entry): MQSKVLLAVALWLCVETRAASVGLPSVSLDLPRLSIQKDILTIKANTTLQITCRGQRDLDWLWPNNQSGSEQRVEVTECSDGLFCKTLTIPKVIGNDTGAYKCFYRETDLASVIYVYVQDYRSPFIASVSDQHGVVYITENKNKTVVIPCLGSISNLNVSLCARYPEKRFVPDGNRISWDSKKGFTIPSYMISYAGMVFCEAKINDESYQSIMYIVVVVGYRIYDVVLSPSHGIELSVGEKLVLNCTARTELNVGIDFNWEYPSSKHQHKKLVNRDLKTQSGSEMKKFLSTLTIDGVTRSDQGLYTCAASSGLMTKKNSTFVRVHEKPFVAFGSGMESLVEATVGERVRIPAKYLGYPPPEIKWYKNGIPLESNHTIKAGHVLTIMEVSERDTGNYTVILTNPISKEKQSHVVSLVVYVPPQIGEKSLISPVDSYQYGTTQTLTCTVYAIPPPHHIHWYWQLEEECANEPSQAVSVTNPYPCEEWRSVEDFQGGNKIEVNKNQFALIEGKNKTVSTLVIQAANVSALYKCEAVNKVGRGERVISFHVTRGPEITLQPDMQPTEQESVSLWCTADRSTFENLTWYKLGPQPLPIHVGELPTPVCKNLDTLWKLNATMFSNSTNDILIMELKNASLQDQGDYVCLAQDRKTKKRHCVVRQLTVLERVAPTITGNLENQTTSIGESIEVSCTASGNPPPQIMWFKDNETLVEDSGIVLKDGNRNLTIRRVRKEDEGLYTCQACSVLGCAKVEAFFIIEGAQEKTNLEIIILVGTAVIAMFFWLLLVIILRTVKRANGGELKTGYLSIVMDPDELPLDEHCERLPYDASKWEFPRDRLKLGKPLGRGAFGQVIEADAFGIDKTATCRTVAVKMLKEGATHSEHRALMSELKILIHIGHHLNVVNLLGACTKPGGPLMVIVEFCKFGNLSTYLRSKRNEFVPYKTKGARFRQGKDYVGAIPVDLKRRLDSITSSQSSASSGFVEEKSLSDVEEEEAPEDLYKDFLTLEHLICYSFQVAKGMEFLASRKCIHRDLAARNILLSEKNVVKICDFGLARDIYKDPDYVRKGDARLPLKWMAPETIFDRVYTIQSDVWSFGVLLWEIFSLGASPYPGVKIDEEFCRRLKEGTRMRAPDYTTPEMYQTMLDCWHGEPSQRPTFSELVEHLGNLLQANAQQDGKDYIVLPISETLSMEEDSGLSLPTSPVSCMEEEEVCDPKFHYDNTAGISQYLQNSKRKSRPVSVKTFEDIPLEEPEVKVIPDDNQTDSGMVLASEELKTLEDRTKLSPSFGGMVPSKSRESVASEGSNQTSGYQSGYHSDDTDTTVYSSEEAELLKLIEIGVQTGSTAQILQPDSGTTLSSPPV

The term inhibition denotes the percentage by which the read-out fell short of the control. Low readings indicate a weak effect, high ones a strong effect. As a reminder, the ED50 is the dose that gives a 50% effect, or the effect in half of the subjects. Low values mean an effect at a small dose, high ones a need for a large dose. The term IC50 denotes the point on the concentration scale where inhibition reaches its midpoint. A high value points to lower potency. Regarding `COc1cc(-c2nn([C@H]3CC[C@H](N4CCN(C)CC4)CC3)c3ncnc(N)c23)ccc1NC(=O)c1cc2ccccc2[nH]1`, the values for the inhibition in [1] and in series [2] were 79% and 33%, respectively. Moreover, in [3], the ED50 worked out at 7 mg/kg. In series [3], the ED90 was 12.5 mg/kg. This compound registered an IC50 in the series filed under Homo sapiens of 6 nM.
As for `COc1cc(-c2nn([C@H]3CC[C@H](N4CCN(C)CC4)CC3)c3ncnc(N)c23)ccc1NC(=O)c1cc2ccccc2o1`, the inhibition is 48% in series [1] and less than 10% in series [2]. In addition, the 50% effective dose (ED50) in series [3] was 8.5 mg/kg. Further, the ED90 in series [3] stood at 12.5 mg/kg. The same compound displayed a 50% inhibitory concentration (IC50) in the series filed under Homo sapiens of 7 nM.
`COc1cc(-c2nn([C@H]3CC[C@H](N4CCN(C)CC4)CC3)c3ncnc(N)c23)ccc1NCc1ccco1` displayed an IC50 in the series listed under Homo sapiens of 10 nM.
As to `COc1cc(-c2nn([C@H]3CC[C@H](N4CCN(C)CC4)CC3)c3ncnc(N)c23)ccc1NC(=O)OCc1ccccc1`, the inhibition is 51% in [1] and 14% in series [2]. In series [3], the ED50 is 3 mg/kg. In [3], this compound gave an ED90 of 14 mg/kg.
A word on the bioavailability: it is the share of a dose that reaches the circulation, judged against a reference dose that is usually intravenous. A high value points to good availability. The half-life is the time needed for the level to fall by half in the phase considered. Broadly, the Tmax is the time from dosing to the highest level. As a reminder, the Cmax is the maximum level reached in the sampled fluid or tissue. As to `COc1cc(-c2nn([C@H]3CC[C@H](N4CCN(C)CC4)CC3)c3ncnc(N)c23)ccc1NC(=O)c1cc2ccccc2n1C`, the bioavailability in series [4] turned out to be 30%; in series [12], 32%. Also, the values for the IC50 (in series [5]; in the series filed under Homo sapiens) were greater than 50000 nM and 8 nM, respectively. Further, the half-life in series [6] came to 45 h; in series [9] it was 10 h. The clearance was 28.3 mL/min/kg in series [7] and 11.7 mL/min/kg in series [15]. For the same compound, the inhibition in [1] and in series [2] was greater than 90% throughout. Moreover, the Tmax was found to be 24 h in series [8] and 8 h in series [11]. Moreover, the peak concentration (Cmax) turned out to be 51 ng/mL in series [10] and 74 ng/mL in series [14]. Moreover, the Vd in series [13] and in series [16] was 25 L/kg in each case. In addition, the ED50 in series [3] came out at 1.5 mg/kg. Also, the ED90 in [3] was 6 mg/kg.
